ChEMBL document CHEMBL4715794, “Design, Synthesis, and Biological Evaluation of Novel Cyclic Adenosine-Inosine Monophosphate (cAIMP) Analogs That Activate Stimulator of Interferon Genes (STING)” (J Med Chem, 2016)
Activity calls are given as the source filed them. The calls are words filed in the database; no cut-off is given here.

How the values were obtained:
[1] = molecular target: T1, Stimulator of interferon genes protein (Homo sapiens, UniProt Q86WV6); experiment: Activation of STING in human blood assessed as increase in IL-1 production at 10 ug/ml incubated for 18 to 20 hrs by QUANTI-Blue assay; assay type: tissue-based; conditions: filed as activator, time 18-20 hrs
Procedure, shortened: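 Whole blood from healthy donors, diluted 1:2 in RPMI with sodium pyruvate, incubated 18–20 h at 37 °C with CDN in saline. Supernatants assayed on HEK-Blue IL-1R reporter cells (~50,000/well, ~20 h, 37 °C), SEAP read with QUANTI-Blue. Fold induction over unstimulated; mean of fifteen donors over three experiments.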

[2] = Stability in presence of snake venom phosphodiesterase assessed as parent compound remaining level at 7 ug incubated for 2 hrs by HPLC analysis; assay type: ADME; conditions: in vitro, at 7 µg
Procedure, shortened: (§1)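 7 µg of each CDN incubated at 37 °C in a water bath with 21 µL of enzyme solution (160 µg snake venom phosphodiesterase in PBS with 0.6 mM MgCl2), with water as the no-enzyme control. Aliquots were taken at time points from 0 to 2 h, heated at 100 °C for 2 min, frozen, then injected onto a C18 UHPLC column with UV detection to follow the parent compound.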

[3] = molecular target: T1, Stimulator of interferon genes protein; experiment: Activation of STING in human blood assessed as induction of type I IFNs incubated for 18 to 20 hrs by QUANTI-Blue assay; assay type: tissue-based
Nuclease P1 [4] = molecular target: T2, Nuclease P1 (Penicillium citrinum, UniProt P24289); experiment: Stability in presence of nuclease P1 assessed as parent compound remaining level at 7 ug incubated for 2 hrs by HPLC analysis; assay type: ADME; conditions: at 7 µg; for Stabilty: in vitro, 2 h
T2 sequence (P24289 whole entry): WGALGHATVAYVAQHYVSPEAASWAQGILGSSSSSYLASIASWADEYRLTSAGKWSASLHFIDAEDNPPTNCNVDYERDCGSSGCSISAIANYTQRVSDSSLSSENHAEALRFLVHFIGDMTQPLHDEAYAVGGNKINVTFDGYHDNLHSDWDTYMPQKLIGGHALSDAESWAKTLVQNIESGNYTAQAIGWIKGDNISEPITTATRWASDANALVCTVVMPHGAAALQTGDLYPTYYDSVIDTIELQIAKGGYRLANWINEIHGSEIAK
Procedure, shortened: (§2)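 7 µg CDN incubated at 37 °C with 2.5 mU NP1 in 30 mM acetate buffer, 2 mM ZnCl2, pH 5.3 (water control). Aliquots taken from 0 to 2 h, heated 100 °C for 2 min, frozen, then analysed by reverse-phase UPLC with UV detection.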

[5] = molecular target: T3, Stimulator of interferon genes protein (Mus musculus, UniProt Q3TBT3); experiment: Activation of STING in mouse RAW-Lucia ISG cells assessed as induction of type I IFNs stimulation by measuring induction of IRF pathway incubated for 48 hrs by luciferase reporter gene assay; assay type: cell-based
T3 sequence (Q3TBT3 whole entry): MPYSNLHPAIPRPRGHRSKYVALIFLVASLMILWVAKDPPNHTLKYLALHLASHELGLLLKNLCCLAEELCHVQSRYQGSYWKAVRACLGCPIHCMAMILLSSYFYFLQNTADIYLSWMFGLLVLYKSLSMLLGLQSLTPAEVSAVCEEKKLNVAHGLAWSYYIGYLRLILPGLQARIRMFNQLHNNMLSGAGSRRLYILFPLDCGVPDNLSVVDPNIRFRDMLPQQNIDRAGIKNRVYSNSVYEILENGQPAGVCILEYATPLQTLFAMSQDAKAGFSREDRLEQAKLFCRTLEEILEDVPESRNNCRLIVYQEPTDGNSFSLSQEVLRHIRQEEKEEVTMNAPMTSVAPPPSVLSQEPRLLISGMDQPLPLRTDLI
Procedure, shortened: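 Cells (~100,000/well) stimulated 48 h at 37 °C, 5% CO2, with saline vehicle or compound in saline at seven concentrations. Luciferase reporter read with Quanti-Luc. EC50 from log(agonist) dose-response fit; mean ± SD of three independent experiments.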

[6] = molecular target: T4, Stimulator of interferon genes protein (Mus musculus) (UniProt Q3TBT3); experiment: Activation of STING in mouse RAW-Lucia ISG cells assessed as induction of type I IFNs stimulation by measuring induction of IRF pathway incubated for 48 hrs by luciferase reporter gene assay relative to 2',3'-cGAMP; assay type: cell-based; conditions: filed as activator
T4 sequence (whole entry): T3 sequence (Q3TBT3 whole entry)
Procedure, shortened: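 RAW-Lucia ISG cells (~100,000/well), 48 h at 37 °C, 5% CO2, compound in saline at seven concentrations, Quanti-Luc luciferase read-out. Emax taken as fitted top plateau, normalized to the 2',3'-cGAMP response in each assay; mean percentage ± SD of three independent experiments.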

RAW [7] = experiment: Induction of type I IFN production in mouse RAW-Lucia ISG-KO-STING cells at 0.08 to 60 ug/ml incubated for 48 hrs by luciferase reporter gene assay; assay type: functional, cell-based; conditions: dose 0.08-60 µg/ml
[8] = Stability in presence of snake venom phosphodiesterase assessed as parent compound remaining level at 7 ug incubated for >2 hrs by HPLC analysis; assay type: ADME; conditions: at 7 µg
Nuclease P1 [9] = molecular target: T2, Nuclease P1; experiment: Stability in presence of nuclease P1 assessed as half life at 7 ug incubated for 2 hrs by HPLC analysis; assay type: ADME; conditions: nuclease P1 (isolated enzyme), dose 7 µg; procedure, shortened: as §2
[10] = (§3) Stability in presence of snake venom phosphodiesterase assessed as parent compound degradation at 7 ug incubated for 2 hrs by HPLC analysis; assay type: ADME; conditions: 2 h; procedure, shortened: as §1
RAW [11] = experiment: Induction of type I IFN production in mouse RAW-Lucia ISG-KO-STING cells at 0.08 to 100 ug/ml incubated for 48 hrs by luciferase reporter gene assay; assay type: functional, cell-based; conditions: dose 0.08-100 µg/ml
[12] = molecular target: T5, ENPP1 (ectonucleotide pyrophosphatase/phosphodiesterase family member 1) (Homo sapiens, UniProt P22413); experiment: Stability in presence of ENPP1 ( unknown origin) assessed as half life by HPLC analysis; conditions: ENPP1 (isolated enzyme, unknown origin)
T5 sequence (P22413 whole entry): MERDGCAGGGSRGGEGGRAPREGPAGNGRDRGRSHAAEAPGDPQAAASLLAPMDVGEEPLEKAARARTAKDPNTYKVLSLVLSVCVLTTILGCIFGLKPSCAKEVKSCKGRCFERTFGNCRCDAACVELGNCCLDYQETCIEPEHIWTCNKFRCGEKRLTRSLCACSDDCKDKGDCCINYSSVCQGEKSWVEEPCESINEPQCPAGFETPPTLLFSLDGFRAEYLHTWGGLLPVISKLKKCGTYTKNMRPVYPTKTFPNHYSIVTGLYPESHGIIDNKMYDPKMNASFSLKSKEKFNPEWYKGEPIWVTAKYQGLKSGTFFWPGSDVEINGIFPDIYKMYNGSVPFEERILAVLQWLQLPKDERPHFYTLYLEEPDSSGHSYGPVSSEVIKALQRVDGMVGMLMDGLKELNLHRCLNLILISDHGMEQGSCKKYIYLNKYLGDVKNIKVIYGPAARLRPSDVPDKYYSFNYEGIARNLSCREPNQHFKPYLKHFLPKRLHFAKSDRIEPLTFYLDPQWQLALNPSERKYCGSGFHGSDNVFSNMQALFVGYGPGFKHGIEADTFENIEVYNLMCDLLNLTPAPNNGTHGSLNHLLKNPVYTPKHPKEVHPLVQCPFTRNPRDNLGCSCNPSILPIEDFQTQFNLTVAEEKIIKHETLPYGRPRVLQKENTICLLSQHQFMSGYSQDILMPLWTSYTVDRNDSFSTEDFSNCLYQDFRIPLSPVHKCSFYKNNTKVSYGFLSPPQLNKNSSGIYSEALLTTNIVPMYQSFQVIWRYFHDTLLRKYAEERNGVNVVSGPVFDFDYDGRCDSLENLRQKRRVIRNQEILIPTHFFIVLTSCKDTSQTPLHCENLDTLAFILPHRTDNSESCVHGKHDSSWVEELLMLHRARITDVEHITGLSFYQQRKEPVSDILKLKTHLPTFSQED

[13] = test system: snake venom phosphodiesterase; experiment: as §3; assay type: ADME; conditions: snake venom phosphodiesterase, read-out: Drug degradation; procedure, shortened: as §1

T1 sequence (Q86WV6 whole entry): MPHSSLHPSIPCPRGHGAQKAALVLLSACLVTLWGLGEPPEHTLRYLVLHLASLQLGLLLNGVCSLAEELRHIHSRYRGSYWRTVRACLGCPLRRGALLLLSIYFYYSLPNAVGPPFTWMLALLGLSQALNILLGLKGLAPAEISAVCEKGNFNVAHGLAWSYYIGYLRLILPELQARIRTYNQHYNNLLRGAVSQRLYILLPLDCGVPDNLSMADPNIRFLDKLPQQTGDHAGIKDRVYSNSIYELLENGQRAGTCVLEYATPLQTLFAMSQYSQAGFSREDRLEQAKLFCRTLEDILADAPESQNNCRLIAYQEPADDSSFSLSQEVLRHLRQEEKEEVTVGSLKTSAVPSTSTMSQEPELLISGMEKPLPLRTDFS

SMILES	Stabilty [2]	EC50 [3]	EC50 [5]	Emax [6]	Activity (RAW [7])	further results
Nc1ncnc2c1ncn2[C@@H]1O[C@@H]2COP(=O)(O)O[C@H]3[C@@H](F)[C@H](n4cnc5c(O)ncnc54)O[C@@H]3COP(=O)(O)O[C@H]2[C@H]1F	Stable	0.7 µM	5.1 µM	90%	inactive	Activity [1]: Active; Stabilty (Nuclease P1 [4]): Stable
Nc1ncnc2c1ncn2[C@H]1C[C@@H]2OP(=O)(S)OC[C@H]3O[C@@H](n4cnc5c(O)ncnc54)[C@H](F)[C@@H]3OP(=O)(S)OC[C@H]2O1 (stereo partly specified)	Stable	4.7 µM	2.2 µM	83%	inactive	Stabilty [8]: Stable
Nc1ncnc2c1ncn2[C@@H]1O[C@@H]2COP(=O)(O)O[C@H]3C[C@H](n4cnc5c(O)ncnc54)O[C@@H]3COP(=O)(O)O[C@H]2[C@H]1F	–	3.6 µM	9.1 µM	99%	inactive	–
Nc1ncnc2c1ncn2[C@@H]1O[C@@H]2COP(=O)(S)O[C@H]3[C@@H](O)[C@H](n4cnc5c(O)ncnc54)O[C@@H]3COP(=O)(S)O[C@H]2[C@H]1O (stereo partly specified)	Stable	10.6 µM	4 µM	115%	inactive	Stabilty (Nuclease P1 [4]): Stable
Nc1ncnc2c1ncn2[C@@H]1O[C@@H]2COP(=O)(O)O[C@H]3[C@@H](O)[C@H](n4cnc5c(O)ncnc54)O[C@@H]3COP(=O)(O)O[C@H]2[C@H]1O	–	–	–	107%	inactive	half-life at 7 ug (Nuclease P1 [9]): 23.1 min; Stabilty [10]: Unstable
Nc1ncnc2c1ncn2[C@@H]1O[C@@H]2COP(=O)(O)O[C@H]3[C@@H](O)[C@H](n4cnc5c(O)ncnc54)O[C@@H]3COP(=O)(O)O[C@@H]1[C@@H]2O	–	–	–	85%	inactive	–
Cc1ccc2c(=O)c3cccc(CC(=O)O)c3oc2c1C	–	–	–	–	–	Activity (RAW [11]): inactive
Nc1nc2c(ncn2[C@@H]2O[C@@H]3COP(=O)(O)O[C@H]4[C@@H](O)[C@H](n5cnc6c(N)ncnc65)O[C@@H]4COP(=O)(O)O[C@@H]2C3)c(=O)[nH]1	–	–	–	–	–	half-life [12]: 60 min
Nc1ncnc2c1ncn2[C@@H]1O[C@@H]2COP(=O)(S)O[C@H]3[C@@H](F)[C@H](n4cnc5c(O)ncnc54)O[C@@H]3COP(=O)(S)O[C@H]2[C@H]1F (stereo partly specified)	Stable	0.4 µM	0.6 µM	104%	inactive	Activity [1]: Active; Stabilty [8]: Stable; Stabilty (Nuclease P1 [4]): Stable
Nc1ncnc2c1ncn2[C@H]1C[C@@H]2OP(=O)(O)OC[C@H]3O[C@@H](n4cnc5c(O)ncnc54)C[C@@H]3OP(=O)(O)OC[C@H]2O1	Stable	9.9 µM	11.6 µM	91%	inactive	half-life at 7 ug (Nuclease P1 [9]): 5.7 min; metabolised at 2 h, 7 ug [13]: < 40%
Nc1nc2c(ncn2[C@@H]2O[C@@H]3COP(=O)(O)O[C@H]4[C@@H](O)[C@H](n5cnc6c(N)ncnc65)O[C@@H]4COP(=O)(O)O[C@@H]2[C@@H]3O)c(=O)[nH]1	Stable	–	–	–	inactive	half-life [12]: 60 min; remaining at 2 h, 7 ug (Nuclease P1 [4]; nuclease P1 (isolated enzyme), time 2 hrs, read-out: Stabilty): 83%
Nc1ncnc2c1ncn2[C@@H]1O[C@@H]2COP(=O)(O)O[C@@H]3[C@H](O)[C@@H](COP(=O)(O)O[C@H]2[C@H]1O)O[C@H]3n1cnc2c(=O)[nH]cnc21	–	–	6.1 µM	85%	inactive	half-life at 7 ug (Nuclease P1 [9]): 7.1 min
Nc1ncnc2c1ncn2[C@@H]1O[C@@H]2COP(=O)(O)O[C@@H]3[C@H](O)[C@@H](COP(=O)(O)O[C@@H]1[C@@H]2O)O[C@H]3n1cnc2c(O)ncnc21	–	–	–	95%	inactive	–
Nc1ncnc2c1ncn2[C@H]1C[C@@H]2OP(=O)(O)OC[C@H]3O[C@@H](n4cnc5c(O)ncnc54)[C@H](F)[C@@H]3OP(=O)(O)OC[C@H]2O1	Stable	2.8 µM	5 µM	93%	inactive	–
